According to ChEMBL document CHEMBL1148481, “Linker length modulates DNA cross-linking reactivity and cytotoxic potency of C8/C8' ether-linked C2-exo-unsaturated pyrrolo[2,1-c][1,4]benzodiazepine (PBD) dimers” (J Med Chem, 2004):

Columns and labels:
[1] = Compound was tested for percentage inhibition of restriction endonuclease BamH1 enzyme at a concentration of 25 uM;Inhibited
[2] = Compound was tested for inhibition of restriction endonuclease BamH1 enzyme at a concentration of 25 uM;Inhibited
How it was run: (§1)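 BamHI protection assay: a 512-bp PvuII plasmid fragment with a single BamHI site (500 ng) was incubated with the PBD (methanol stock 10 mM) for 16 h at 37 °C. It was then digested with BamHI (10 units) for 1 h at 37 °C. Cut and uncut DNA were resolved on a 1% agarose TBE gel, stained with ethidium bromide, and the cut fraction was quantified versus dose.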

Nucleic Acid [3] = assay: Thermal stabilization of duplex form of calf thymus DNA after incubation for 0 hours; type: functional; conditions: Bos taurus
How it was run: (§2)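 UV melting of calf thymus DNA (100 μM phosphate, 50 μM bp) with ligand at 20 μM (ligand:DNA 1:5) in pH 7.00 buffer (10 mM sodium phosphate, 1 mM EDTA), ≤0.6% v/v MeOH with correction. Samples were preincubated at 37 °C for the stated time, heated at 1 °C/min over 45–98 °C and monitored at 260 nm. ΔTm is the midpoint shift versus free DNA, from at least three determinations.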

Nucleic Acid [4] = assay: Thermal stabilization of duplex form of calf thymus DNA after incubation for 18 hours; type: functional; conditions: Bos taurus; how it was run: as §2
Nucleic Acid [5] = assay: Thermal stabilization of duplex form of calf thymus DNA after incubation for 4 hours; type: functional; conditions: Bos taurus; how it was run: as §2
K562 [6] = assay: Inhibitory concentration against human K562 leukemia cells following incubation for 1 hour; type: functional, cell-based; conditions: K562, 1 h
How it was run: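 K562 cells in RPMI 1640 with 10% FCS and 2 mM glutamine were exposed to drug for 1 h at 37 °C in the dark, then washed. They were plated at 10⁴ cells/well (8 wells per sample) and grown 4 days. MTT was added for 5 h, formazan dissolved in DMSO, and OD read at 550 nm. IC50 is the dose reducing OD to 50% of control.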

Nucleic Acid [7] = assay: Compound dose required to induce 50 percent cross linking in naked plasmid pBR322 DNA following incubation with agent for 2 hours at 37 degree C; type: functional
How it was run: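 Denatured at 90 °C for 2.5 min in 30% DMSO and run on 0.8% agarose, 40 V, 14–16 h. Autoradiography and laser densitometry of double- vs single-stranded bands gave dose–response curves; mean of ≥3 experiments.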

[8] = Compound was tested for inhibition of restriction endonuclease BamH1 enzyme at a concentration of 17.5 uM;Inhibited; how it was run: as §1
K562 [9] = assay: Dose required to induce 50 percent decrease in tail moment of the DNA of K562 cells following a 1 hour treatment; type: functional, Homo sapiens
How it was run: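 Alkaline Comet assay in K562 cells after 1 h drug exposure, done on ice in subdued light. Cells were irradiated (10 Gy), embedded in agarose, lysed 1 h at pH 10.5, held in alkali 45 min and electrophoresed 25 min at pH 12.5. Slides were propidium iodide stained; 25 cells per duplicate slide. Value is the dose giving 50% decrease in tail moment relative to irradiated controls.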

786-0 = assay: Compound was tested for 50% growth inhibition against human renal cancer 786-0 cell line; type: functional
A498 = assay: Compound was tested for 50% growth inhibition against human renal cancer A498 cell line; type: functional
A549 = assay: Compound was tested for 50% growth inhibition against human non-small cell lung cancer A549/ATCC cell line; type: functional
ACHN = assay: Compound was tested for 50% growth inhibition against human renal cancer ACHN cell line; type: functional
[10] = Compound was tested for inhibition of restriction endonuclease BamH1 enzyme at a concentration of 10 uM;Inhibited; how it was run: as §1
CAKI-1 = assay: Compound was tested for 50% growth inhibition against human renal cancer CAKI-1 cell line; type: functional
CCRF-CEM = assay: Compound was tested for 50% growth inhibition against human leukemia CCRF-CEM cell line; type: functional
BT-549 = assay: Compound was tested for 50% growth inhibition against human breast cancer BT-549 cell line; type: functional
COLO 205 = assay: Compound was tested for 50% growth inhibition against human colon cancer COLO 205 cell line; type: functional
DU-145 = assay: Compound was tested for 50% growth inhibition against human prostate cancer DU-145 cell line; type: functional
HCT-15 = assay: Compound was tested for 50% growth inhibition against human colon cancer HCT-15 cell line; type: functional
HT-29 = assay: Compound was tested for 50% growth inhibition against human colon cancer HT-29 cell line; type: functional
HOP-62 = assay: Compound was tested for 50% growth inhibition against human non-small cell lung cancer HOP-62 cell line; type: functional
HCT-116 = assay: Compound was tested for 50% growth inhibition against human colon cancer HCT116 cell line; type: functional
HCC 2998 = assay: Compound was tested for 50% growth inhibition against human colon cancer HCC2998 cell line; type: functional
Hs-578T = assay: Compound was tested for 50% growth inhibition against human breast cancer HS 578T cell line; type: functional
HL-60 = assay: Compound was tested for 50% growth inhibition against human leukemia […] cell line; type: functional
KM12 = assay: Compound was tested for 50% growth inhibition against human colon cancer KM12 cell line; type: functional
M14 = assay: Compound was tested for 50% growth inhibition against human melanoma M14 cell line; type: functional
LOX IMVI = assay: Compound was tested for 50% growth inhibition against human melanoma LOXIMVI cell line; type: functional
MCF7 = assay: Compound was tested for 50% growth inhibition against human breast cancer MCF-7 cell line; type: functional
MDA-MB-231 = assay: Compound was tested for 50% growth inhibition against human breast cancer MDA-MB-231/ATCC cell line; type: functional
MDA-N = assay: Compound was tested for 50% growth inhibition against human breast cancer MDA-N cell line; type: functional
MOLT-4 = assay: Compound was tested for 50% growth inhibition against human leukemia MOLT-4 cell line; type: functional
Malme-3M = assay: Compound was tested for 50% growth inhibition against human melanoma MALME-3M cell line; type: functional
NCI-H226 = assay: Compound was tested for 50% growth inhibition against human non-small cell lung cancer NCI-H226 cell line; type: functional
NCI/ADR-RES = assay: Compound was tested for 50% growth inhibition against human breast cancer NCI/ADR-RES cell line; type: functional
NCI-H322M = assay: Compound was tested for 50% growth inhibition against human non-small cell lung cancer NCI-H322M cell line; type: functional
OVCAR-8 = assay: Compound was tested for 50% growth inhibition against human ovarian cancer OVCAR-8 cell line; type: functional
NCI-H460 = assay: Compound was tested for 50% growth inhibition against human non-small cell lung cancer NCI-H460 cell line; type: functional
NCI-H23 = assay: Compound was tested for 50% growth inhibition against human non-small cell lung cancer NCI-H23 cell line; type: functional
OVCAR-5 = assay: Compound was tested for 50% growth inhibition against human ovarian cancer OVCAR-5 cell line; type: functional
RPMI-8226 = assay: Compound was tested for 50% growth inhibition against human leukemia RPMI-8226 cell line; type: functional
SF-268 = assay: Compound was tested for 50% growth inhibition against human CNS cancer SF-268 cell line; type: functional
SF-295 = assay: Compound was tested for 50% growth inhibition against human CNS cancer SF-295 cell line; type: functional
SF-539 = assay: Compound was tested for 50% growth inhibition against human CNS cancer SF-539 cell line; type: functional
SW-620 = assay: Compound was tested for 50% growth inhibition against human colon cancer SW 620 cell line; type: functional
SNB-19 = assay: Compound was tested for 50% growth inhibition against human CNS cancer SNB-19 cell line; type: functional
SR = assay: Compound was tested for 50% growth inhibition against human leukemia SR cell line; type: functional
SK-MEL-5 = assay: Compound was tested for 50% growth inhibition against human melanoma SK-MEL-5 cell line; type: functional
SK-OV-3 = assay: Compound was tested for 50% growth inhibition against human ovarian cancer SK-OV-3 cell line; type: functional
SK-MEL-28 = assay: Compound was tested for 50% growth inhibition against human melanoma SK-MEL-28 cell line; type: functional
TK-10 = assay: Compound was tested for 50% growth inhibition against human renal cancer TK-10 cell line; type: functional
T47D = assay: Compound was tested for 50% growth inhibition against human breast cancer T-47D cell line; type: functional
UO-31 = assay: Compound was tested for 50% growth inhibition against human renal cancer UO-31 cell line; type: functional
UACC-257 = assay: Compound was tested for 50% growth inhibition against human melanoma UACC-257 cell line; type: functional
U-251 = assay: Compound was tested for 50% growth inhibition against human CNS cancer U251 cell line; type: functional
EKVX = assay: Compound was tested for 50% growth inhibition against human non-small cell lung cancer EKVX cell line; type: functional
HOP-92 = assay: Compound was tested for 50% growth inhibition against human non-small cell lung cancer […] cell line; type: functional
IGROV-1 = assay: Compound was tested for 50% growth inhibition against human ovarian cancer IGROVI cell line; type: functional
OVCAR-3 = assay: Compound was tested for 50% growth inhibition against human ovarian cancer OVCAR-3 cell line; type: functional
SN12C = assay: Compound was tested for 50% growth inhibition against human renal cancer […] cell line; type: functional
PC-3 = assay: Compound was tested for 50% growth inhibition against human prostate cancer PC-3 cell line; type: functional

## Cc1ccc2c(c1O)NC(O)C1CC(/C=C/C(N)=O)=CN1C2=O (stereo unspecified)
[1]
  inhibition: 12%

## COc1cc2c(cc1OCCCOc1cc3c(cc1OC)C(=O)N1CCC[C@H]1C=N3)N=C[C@@H]1CCCN1C2=O [DSB-120]
[2]
  Activity: Inhibited
Nucleic Acid [3]
  ΔTm: 10.2 °C
Nucleic Acid [4]
  ΔTm: 15.1 °C
Nucleic Acid [5]
  ΔTm: 13.1 °C
K562 [6]
  IC50: 200 nM
Nucleic Acid [7]
  C50: 0.055 µM

## C/C=C1\C[C@H]2C=Nc3cc(O)c(OC)cc3C(=O)N2C1
Nucleic Acid [3]
  ΔTm: 1 °C
Nucleic Acid [4]
  ΔTm: 2.6 °C
Nucleic Acid [5]
  ΔTm: 2.4 °C

## C=C1C[C@H]2C=Nc3cc(OCCCOc4cc5c(cc4OC)C(=O)N4CC(=C)C[C@H]4C=N5)c(OC)cc3C(=O)N2C1 [SJG-136]
[8]
  Activity: Inhibited
Nucleic Acid [3]
  ΔTm: 25.7 °C
Nucleic Acid [4]
  ΔTm: 33.6 °C
Nucleic Acid [5]
  ΔTm: 31.9 °C
K562 [6]
  IC50: 43 nM
K562 [9]
  C50: 0.03 µM
Nucleic Acid [7]
  C50: 0.045 µM

## C=C1C[C@H]2C=Nc3cc(OCCCCCOc4cc5c(cc4OC)C(=O)N4CC(=C)C[C@H]4C=N5)c(OC)cc3C(=O)N2C1
786-0
  GI50: 0.0977 nM
A498
  GI50: 0.224 nM
A549
  GI50: 0.123 nM
ACHN
  GI50: 0.0251 nM
[10]
  Activity: Inhibited
CAKI-1
  GI50: 0.178 nM
CCRF-CEM
  GI50: 0.00646 nM
BT-549
  GI50: 0.162 nM
COLO 205
  GI50: 0.166 nM
Nucleic Acid [3]
  ΔTm: 24.9 °C
Nucleic Acid [4]
  ΔTm: 25.8 °C
Nucleic Acid [5]
  ΔTm: 25.5 °C
DU-145
  GI50: 0.049 nM
HCT-15
  GI50: 1.74 nM
HT-29
  GI50: 0.224 nM
HOP-62
  GI50: 0.117 nM
HCT-116
  GI50: 0.174 nM
HCC 2998
  GI50: 0.186 nM
Hs-578T
  GI50: 0.302 nM
HL-60
  GI50: 0.0148 nM
K562 [6]
  IC50: < 1 nM
K562 [9]
  C50: 0.009 µM
KM12
  GI50: 0.245 nM
M14
  GI50: 0.141 nM
LOX IMVI
  GI50: 0.0549 nM
MCF7
  GI50: 0.0933 nM
MDA-MB-231
  GI50: 0.371 nM
MDA-N
  GI50: 0.209 nM
MOLT-4
  GI50: 0.012 nM
Malme-3M
  GI50: 0.162 nM
NCI-H226
  GI50: 0.162 nM
NCI/ADR-RES
  GI50: 7.94 nM
NCI-H322M
  GI50: 0.468 nM
OVCAR-8
  GI50: 0.195 nM
NCI-H460
  GI50: 0.0955 nM
NCI-H23
  GI50: 0.0832 nM
OVCAR-5
  GI50: 0.309 nM
RPMI-8226
  GI50: 0.186 nM
SF-268
  GI50: 0.0501 nM
SF-295
  GI50: 0.038 nM
SF-539
  GI50: 0.0363 nM
SW-620
  GI50: 0.288 nM
SNB-19
  GI50: 0.105 nM
SR
  GI50: < 0.001 nM
SK-MEL-5
  GI50: 0.245 nM
SK-OV-3
  GI50: 0.162 nM
SK-MEL-28
  GI50: 0.219 nM
TK-10
  GI50: 0.295 nM
T47D
  GI50: 0.0199 nM
UO-31
  GI50: 0.251 nM
UACC-257
  GI50: 0.525 nM
U-251
  GI50: 0.0427 nM
Nucleic Acid [7]
  C50: 0.004 µM
EKVX
  GI50: 1.58 nM
HOP-92
  GI50: 0.112 nM
IGROV-1
  GI50: 0.0049 nM
OVCAR-3
  GI50: 0.2 nM
SN12C
  GI50: 0.0269 nM
PC-3
  GI50: 0.617 nM

## COc1cc2c(cc1OCCCCCOc1cc3c(cc1OC)C(=O)N1CCC[C@H]1C=N3)N=C[C@@H]1CCCN1C2=O
Nucleic Acid [3]
  ΔTm: 3.3 °C
Nucleic Acid [4]
  ΔTm: 9.4 °C
Nucleic Acid [5]
  ΔTm: 5.9 °C
K562 [6]
  IC50: 500 nM
Nucleic Acid [7]
  C50: 0.07 µM
